Assay results reported in ChEMBL document CHEMBL2390901, “Synthesis and biological evaluation of N-(4-hydroxy-3-mercaptonaphthalen-1-yl)amides as inhibitors of angiogenesis and tumor growth” (Eur J Med Chem, 2013).
Calls of active or inactive are those of the source. No cut-off for these calls is given here.

Experiments:
[1] = tested on: HCT-116; experiment: Antiproliferative activity against human HCT116 cells after 48 hrs by MTT assay; assay type: functional, cell-based; conditions: HCT-116, 48 h
Summary of the method: (§1)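 Cells kept in RPMI 1640 with 10 % FBS at 37 °C, 5 % CO2. Seeded 5,000/well, allowed 4 h, then exposed to serial dilutions for 48 h. MTT added for the last 4 h; formazan dissolved in DMSO, absorbance at 570 nm.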

[2] = target: ALK tyrosine kinase receptor (Homo sapiens) (UniProt Q9UM73); experiment: Inhibition of ALK (unknown origin) at 10 uM after 30 mins by fluorescence assay
Sequence of ALK tyrosine kinase receptor (Homo sapiens) (Q9UM73 19-1620 limits assumed): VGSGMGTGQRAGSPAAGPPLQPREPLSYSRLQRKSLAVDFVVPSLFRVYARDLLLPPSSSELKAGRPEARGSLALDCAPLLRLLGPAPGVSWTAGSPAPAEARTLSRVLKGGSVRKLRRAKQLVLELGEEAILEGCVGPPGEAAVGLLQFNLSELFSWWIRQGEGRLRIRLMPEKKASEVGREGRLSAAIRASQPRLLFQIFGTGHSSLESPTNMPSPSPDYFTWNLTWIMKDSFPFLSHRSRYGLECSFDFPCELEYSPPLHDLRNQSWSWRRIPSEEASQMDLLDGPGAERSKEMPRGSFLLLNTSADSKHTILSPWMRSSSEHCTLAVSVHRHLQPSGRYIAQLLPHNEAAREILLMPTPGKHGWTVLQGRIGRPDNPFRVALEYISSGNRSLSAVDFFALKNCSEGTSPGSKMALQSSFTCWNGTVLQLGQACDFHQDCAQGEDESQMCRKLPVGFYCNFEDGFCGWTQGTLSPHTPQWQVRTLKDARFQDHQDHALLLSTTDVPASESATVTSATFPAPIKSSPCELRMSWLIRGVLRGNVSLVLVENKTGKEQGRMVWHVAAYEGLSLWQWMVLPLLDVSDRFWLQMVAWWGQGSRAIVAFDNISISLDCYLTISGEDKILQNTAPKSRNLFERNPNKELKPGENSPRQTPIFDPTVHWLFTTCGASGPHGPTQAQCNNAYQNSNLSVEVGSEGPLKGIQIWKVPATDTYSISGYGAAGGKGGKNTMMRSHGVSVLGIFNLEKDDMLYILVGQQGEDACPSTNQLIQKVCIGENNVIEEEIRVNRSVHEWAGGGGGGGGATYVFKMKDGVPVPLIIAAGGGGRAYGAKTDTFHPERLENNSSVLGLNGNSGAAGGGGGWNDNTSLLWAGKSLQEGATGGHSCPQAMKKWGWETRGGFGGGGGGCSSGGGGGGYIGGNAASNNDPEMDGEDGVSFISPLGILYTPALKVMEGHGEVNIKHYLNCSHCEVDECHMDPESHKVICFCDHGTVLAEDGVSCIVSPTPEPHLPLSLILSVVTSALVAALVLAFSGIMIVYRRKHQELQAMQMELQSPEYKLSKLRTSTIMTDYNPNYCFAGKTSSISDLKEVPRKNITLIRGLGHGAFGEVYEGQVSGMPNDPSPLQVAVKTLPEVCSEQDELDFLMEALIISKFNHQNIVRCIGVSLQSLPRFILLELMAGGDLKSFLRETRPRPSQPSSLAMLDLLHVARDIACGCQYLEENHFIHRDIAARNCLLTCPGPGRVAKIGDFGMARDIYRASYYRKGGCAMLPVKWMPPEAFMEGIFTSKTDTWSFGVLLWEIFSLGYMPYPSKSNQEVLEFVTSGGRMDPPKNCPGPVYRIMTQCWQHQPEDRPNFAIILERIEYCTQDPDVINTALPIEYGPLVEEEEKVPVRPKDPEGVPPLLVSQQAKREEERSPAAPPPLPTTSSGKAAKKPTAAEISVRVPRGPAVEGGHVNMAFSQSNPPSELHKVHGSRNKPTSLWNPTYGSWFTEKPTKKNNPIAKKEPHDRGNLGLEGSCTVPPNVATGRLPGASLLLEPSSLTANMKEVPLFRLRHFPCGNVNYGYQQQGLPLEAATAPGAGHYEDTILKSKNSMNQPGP
Summary of the method: (§2)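 Single 10 μM test. Enzyme preincubated with compound in Hepes/Tris pH 7.4, EGTA/Tris, MgCl2, DTT, 0.008 % Tween 20. Substrate peptide and ATP added; 30 min at room temperature. Stopped with EDTA; europium-labelled anti-phospho PT66 antibody added, TR-FRET read after 60 min. Percent inhibition versus control enzyme activity; no-enzyme basal control; duplicate.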

[3] = tested on: PC-3; experiment: Antiproliferative activity against human PC3 cells after 48 hrs by MTT assay; assay type: functional, cell-based; conditions: PC-3, 48 h; summary of the method: as §1
[4] = tested on: MDA-MB-231; experiment: Antiproliferative activity against human MDA-MB-231 cells after 48 hrs by MTT assay; assay type: functional, cell-based; conditions: MDA-MB-231, 48 h; summary of the method: as §1
[5] = tested on: Aorta; experiment: Antiangiogenic activity in Sprague-Dawley rat aortic rings assessed as inhibition of microvessel outgrowth at 50 uM after 6 days by matrigel assay; assay type: functional; conditions: for inhibition at 50 µM: 144 h
Summary of the method: (§3)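 Aortas from 8–10-week-old male Sprague Dawley rats cleaned of fibroadipose tissue, cut into 1-mm rings, embedded between two Matrigel layers. Compound or vehicle (0.5 % DMSO) added every other day for 6 days; imaged day 7 (×200). Sprouting area quantified as pixels versus vehicle; mean ± SD, three independent experiments.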

[6] = target: RAC-alpha serine/threonine-protein kinase (Homo sapiens) (UniProt P31749); experiment: Inhibition of AKT1 (unknown origin) at 10 uM after 30 mins by fluorescence assay; summary of the method: as §2
Sequence of RAC-alpha serine/threonine-protein kinase (Homo sapiens) (P31749 whole entry): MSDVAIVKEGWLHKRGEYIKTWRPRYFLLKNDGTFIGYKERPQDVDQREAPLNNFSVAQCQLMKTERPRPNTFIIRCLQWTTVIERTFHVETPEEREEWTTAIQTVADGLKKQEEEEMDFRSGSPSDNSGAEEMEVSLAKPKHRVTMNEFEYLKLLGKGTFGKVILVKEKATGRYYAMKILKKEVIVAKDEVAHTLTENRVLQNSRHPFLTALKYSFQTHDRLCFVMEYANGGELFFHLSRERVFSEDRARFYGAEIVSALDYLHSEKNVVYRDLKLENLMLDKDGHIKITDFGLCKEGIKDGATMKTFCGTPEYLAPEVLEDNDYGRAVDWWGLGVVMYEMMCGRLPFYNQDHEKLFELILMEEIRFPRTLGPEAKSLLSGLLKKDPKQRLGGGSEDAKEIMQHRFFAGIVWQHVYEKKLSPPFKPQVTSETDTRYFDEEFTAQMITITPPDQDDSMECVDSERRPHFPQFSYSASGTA

[7] = tested on: HUVEC; experiment: Antiangiogenic activity in HUVEC assessed as inhibition of tube formation at 10 uM after 6 hrs by matrigel assay; assay type: functional; conditions: Homo sapiens
Summary of the method: (§4)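 HUVECs seeded at 40,000 cells/well on Matrigel (gelled 30 min, 37 °C) in M199 with 5 % FBS plus compound or vehicle (0.5 % DMSO); 6 h at 37 °C, 5 % CO2. Tubes photographed by phase-contrast (×200); tube area measured as pixels and compared with vehicle. Mean ± SD of three independent experiments.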

[8] = tested on: K562; experiment: Antiproliferative activity against human K562 cells after 48 hrs by MTT assay; assay type: functional, cell-based; conditions: K562, 48 h; summary of the method: as §1
[9] = tested on: MCF7; experiment: Antiproliferative activity against human MCF7 cells after 48 hrs by MTT assay; assay type: functional, cell-based; conditions: MCF7, 48 h; summary of the method: as §1
[10] = tested on: HUVEC; experiment: Antiproliferative activity against human HUVEC cells after 48 hrs by MTT assay; assay type: functional, cell-based; summary of the method: as §1
[11] = tested on: HUVEC; experiment: Antiangiogenic activity in HUVEC assessed as inhibition of tube formation at 50 uM after 6 hrs by matrigel assay; assay type: functional; conditions: Homo sapiens; summary of the method: as §4
[12] = tested on: A549; experiment: Antiproliferative activity against human A549 cells after 48 hrs by MTT assay; assay type: functional, cell-based; conditions: A549, 48 h; summary of the method: as §1
[13] = tested on: Aorta; experiment: Antiangiogenic activity in Sprague-Dawley rat aortic rings assessed as inhibition of microvessel outgrowth at 1 uM after 6 days by matrigel assay; assay type: functional; conditions: 144 h; summary of the method: as §3
[14] = tested on: Aorta; experiment: Antiangiogenic activity in Sprague-Dawley rat aortic rings assessed as reduction of microvessel outgrowth after 6 days by matrigel assay; assay type: functional, tissue-based; summary of the method: as §3
[15] = target: Platelet-derived growth factor receptor beta (Homo sapiens) (UniProt P09619); experiment: Inhibition of PDGFR-beta (unknown origin) at 10 uM after 30 mins by fluorescence assay
Sequence of Platelet-derived growth factor receptor beta (Homo sapiens) (P09619 whole entry): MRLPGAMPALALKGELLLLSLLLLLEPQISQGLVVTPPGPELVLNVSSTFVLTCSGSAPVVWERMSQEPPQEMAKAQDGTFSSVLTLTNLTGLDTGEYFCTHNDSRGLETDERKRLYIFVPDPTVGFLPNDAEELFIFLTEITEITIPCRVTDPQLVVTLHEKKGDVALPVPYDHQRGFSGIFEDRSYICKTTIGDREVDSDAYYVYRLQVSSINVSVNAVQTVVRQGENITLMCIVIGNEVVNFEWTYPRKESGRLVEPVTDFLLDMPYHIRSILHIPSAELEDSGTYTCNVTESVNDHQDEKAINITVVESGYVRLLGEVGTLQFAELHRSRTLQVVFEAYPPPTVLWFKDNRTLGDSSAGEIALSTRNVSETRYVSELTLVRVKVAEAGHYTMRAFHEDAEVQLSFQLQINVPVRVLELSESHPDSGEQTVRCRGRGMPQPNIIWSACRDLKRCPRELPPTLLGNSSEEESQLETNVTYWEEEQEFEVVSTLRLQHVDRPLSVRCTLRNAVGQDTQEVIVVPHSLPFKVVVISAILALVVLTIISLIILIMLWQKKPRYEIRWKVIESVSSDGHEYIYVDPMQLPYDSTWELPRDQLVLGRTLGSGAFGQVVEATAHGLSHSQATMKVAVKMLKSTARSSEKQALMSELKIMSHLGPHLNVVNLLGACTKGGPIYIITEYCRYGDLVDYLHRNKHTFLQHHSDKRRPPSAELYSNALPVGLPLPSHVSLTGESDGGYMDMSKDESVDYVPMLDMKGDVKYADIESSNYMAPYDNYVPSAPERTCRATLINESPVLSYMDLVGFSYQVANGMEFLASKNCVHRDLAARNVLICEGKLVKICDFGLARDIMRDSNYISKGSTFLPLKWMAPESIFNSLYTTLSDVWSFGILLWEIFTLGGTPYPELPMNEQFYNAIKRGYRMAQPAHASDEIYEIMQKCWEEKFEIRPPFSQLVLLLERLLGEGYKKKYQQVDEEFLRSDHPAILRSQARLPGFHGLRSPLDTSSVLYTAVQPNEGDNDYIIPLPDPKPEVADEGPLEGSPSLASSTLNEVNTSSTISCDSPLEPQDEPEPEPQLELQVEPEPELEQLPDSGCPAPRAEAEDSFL

[16] = target: Vascular endothelial growth factor receptor 2 (Homo sapiens) (UniProt P35968); experiment: Inhibition of VEGFR2 (unknown origin) at 10 uM after 30 mins by fluorescence assay
Sequence of Vascular endothelial growth factor receptor 2 (Homo sapiens) (P35968 whole entry): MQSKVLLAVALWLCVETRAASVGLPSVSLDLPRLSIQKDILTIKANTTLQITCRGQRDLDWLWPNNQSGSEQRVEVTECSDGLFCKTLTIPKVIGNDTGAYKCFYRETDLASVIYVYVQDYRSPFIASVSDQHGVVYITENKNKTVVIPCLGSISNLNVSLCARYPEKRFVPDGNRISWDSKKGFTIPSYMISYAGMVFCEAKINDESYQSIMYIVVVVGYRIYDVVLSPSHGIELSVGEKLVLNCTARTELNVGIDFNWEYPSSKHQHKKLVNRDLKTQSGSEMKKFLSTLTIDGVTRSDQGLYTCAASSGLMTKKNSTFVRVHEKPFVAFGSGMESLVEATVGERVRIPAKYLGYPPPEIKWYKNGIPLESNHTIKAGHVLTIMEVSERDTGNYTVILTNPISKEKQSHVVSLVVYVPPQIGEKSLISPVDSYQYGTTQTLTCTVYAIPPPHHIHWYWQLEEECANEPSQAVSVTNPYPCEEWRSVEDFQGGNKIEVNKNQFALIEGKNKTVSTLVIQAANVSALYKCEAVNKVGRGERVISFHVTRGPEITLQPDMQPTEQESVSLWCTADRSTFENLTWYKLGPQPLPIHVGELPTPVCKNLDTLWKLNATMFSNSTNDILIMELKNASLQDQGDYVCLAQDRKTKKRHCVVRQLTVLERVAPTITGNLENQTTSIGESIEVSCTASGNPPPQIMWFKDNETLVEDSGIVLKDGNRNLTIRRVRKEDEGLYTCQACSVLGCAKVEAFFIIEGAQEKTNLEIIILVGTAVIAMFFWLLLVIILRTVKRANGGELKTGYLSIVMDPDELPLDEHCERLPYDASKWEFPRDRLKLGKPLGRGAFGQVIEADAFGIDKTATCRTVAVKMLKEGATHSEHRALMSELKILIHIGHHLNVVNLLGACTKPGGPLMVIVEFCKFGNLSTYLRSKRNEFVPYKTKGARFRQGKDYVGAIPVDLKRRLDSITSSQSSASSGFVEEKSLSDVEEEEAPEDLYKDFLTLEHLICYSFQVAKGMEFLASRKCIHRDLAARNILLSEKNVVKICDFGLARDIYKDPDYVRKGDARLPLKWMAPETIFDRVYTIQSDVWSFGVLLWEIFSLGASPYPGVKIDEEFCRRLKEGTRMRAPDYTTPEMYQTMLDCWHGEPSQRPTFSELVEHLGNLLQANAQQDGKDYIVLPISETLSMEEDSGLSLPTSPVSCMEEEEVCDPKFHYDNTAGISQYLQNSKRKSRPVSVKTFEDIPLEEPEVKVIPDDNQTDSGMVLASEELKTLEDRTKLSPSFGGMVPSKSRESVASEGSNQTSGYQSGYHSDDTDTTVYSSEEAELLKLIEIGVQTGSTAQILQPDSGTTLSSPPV

| SMILES | IC50 [1] [µM] | inhibition [2] | IC50 [3] [µM] | IC50 [4] [µM] | inhibition [5] | inhibition [6] [%] | inhibition [7] | IC50 [8] [µM] | IC50 [9] [µM] | IC50 [10] [µM] | inhibition at 50 µM [11] [%] | IC50 [12] [µM] | inhibition at 1 µM [13] [%] | inhibition at 50 µM [5] [%] | Activity [14] | inhibition at 10 µM [7] [%] | inhibition [15] [%] | inhibition [16] [%] |
| --- | --- | --- | --- | --- | --- | --- | --- | --- | --- | --- | --- | --- | --- | --- | --- | --- | --- | --- |
| O=C(/C=C/c1ccc(Cl)cc1)Nc1cc(Sc2ncn[nH]2)c(O)c2ccccc12 | > 100 | 0.7% | > 100 | > 100 | Active | 31.8 |  |  |  |  |  |  |  |  |  |  |  |  |
| CN[C@@H]1C[C@H]2O[C@@](C)([C@@H]1OC)n1c3ccccc3c3c4c(c5c6ccccc6n2c5c31)C(=O)NC4 |  | 97.9% |  |  |  |  |  |  |  |  |  |  |  |  |  |  |  |  |
| Cc1cccc(C(=O)Nc2cc(Sc3ncn[nH]3)c(O)c3ccccc23)c1 | > 100 | inactive | 59.5 | > 100 | Active | 20.2 |  |  |  |  |  |  |  |  |  |  |  |  |
| O=C(Nc1cc(Sc2ncn[nH]2)c(O)c2ccccc12)c1ccc(Cl)cc1 | 43.3 | inactive | 5.52 | 25.7 | inactive | 50.1 | Active | 18.8 | > 100 | > 100 | 65 | 41.9 |  |  |  |  |  |  |
| O=C(Nc1cc(Sc2ncn[nH]2)c(O)c2ccccc12)c1cccc([N+](=O)[O-])c1 | 70.2 | inactive | 26.9 | 48 | Active | 29.3 |  |  |  |  |  |  |  |  |  |  |  |  |
| O=C(Nc1cc(Sc2ncnc3nc[nH]c23)c(O)c2ccccc12)c1ccccc1[N+](=O)[O-] | 31.7 | inactive | > 100 | 54.2 |  | 50.7 |  | 37.2 | > 100 |  | > 80 | > 100 | > 70 | 96 | Dose-dependent effect |  |  |  |
| O=C(Nc1cc(Sc2ncn[nH]2)c(O)c2ccccc12)c1ccc([N+](=O)[O-])cc1 | > 100 | 3.37% | 53.5 | > 100 | Active | 37.3 |  |  |  |  | > 80 |  |  |  |  |  |  |  |
| COc1ccc(C(=O)Nc2cc(Sc3ncn[nH]3)c(O)c3ccccc23)cc1 | > 100 | inactive | > 100 | > 100 | Active | 30.8 |  |  |  |  |  |  |  |  |  |  |  |  |
| O=C(Nc1cc(Sc2ncn[nH]2)c(O)c2ccccc12)c1ccccc1[N+](=O)[O-] | 10.2 | 56.8% | 52.5 | 21.4 |  | 85.8 |  | 10.8 | 2.81 | 5.34 | > 80 | 40.5 | 91 | 95 | Dose-dependent effect | 83 | 37.9 | 65.2 |
| Cn1nnnc1Sc1cc(NC(=O)c2ccc(Cl)cc2)c2ccccc2c1O | > 100 | inactive | > 100 | > 100 | Active | 13.1 |  |  |  |  |  |  |  |  |  |  |  |  |
| COc1ccc(/C=C/C(=O)Nc2cc(Sc3ncn[nH]3)c(O)c3ccccc23)cc1OC | > 100 | 14.9% | > 100 | 52.5 | Active | 31.6 |  |  |  |  |  |  |  |  |  |  |  |  |
| O=C(/C=C/c1ccccc1)Nc1cc(Sc2ncn[nH]2)c(O)c2ccccc12 | > 100 | inactive | > 100 | > 100 | Active | 26.1 |  |  |  |  | > 80 |  |  |  |  |  |  |  |
| O=C(Nc1cc(Sc2ncn[nH]2)c(O)c2ccccc12)c1ccc2ccccc2c1 | > 100 | inactive | > 100 | 45.1 | Active | 41.6 |  |  |  |  |  |  |  |  |  |  |  |  |
| O=C(Nc1cc(Sc2ncnc3nc[nH]c23)c(O)c2ccccc12)c1ccc(Cl)cc1 | > 100 | inactive | 66.4 | 23 |  | 21.7 |  | 16.9 | 14.4 | 7.53 |  | 38.4 | > 70 | 92 | Dose-dependent effect |  |  |  |
| O=C(Nc1cc(Sc2nncs2)c(O)c2ccccc12)c1ccc(Cl)cc1 | > 100 | 4.2% | > 100 | > 100 | Active | 7.5 |  |  |  |  | > 80 |  |  |  |  |  |  |  |
| COc1cccc(C(=O)Nc2cc(Sc3ncn[nH]3)c(O)c3ccccc23)c1 | > 100 | inactive | 42.1 | > 100 | Active | 19.4 |  |  |  |  |  |  |  |  |  |  |  |  |
| O=C(Nc1cc(Sc2ncn[nH]2)c(O)c2ccccc12)c1cccc(Cl)c1 | > 100 | inactive | 85.6 | > 100 | Active | 46 |  |  |  |  | > 80 |  |  |  |  |  |  |  |
| CNC(=O)c1cc(Oc2ccc(NC(=O)Nc3ccc(Cl)c(C(F)(F)F)c3)cc2)ccn1 [SORAFENIB] | 8.08 |  | 24.2 | 14.6 |  |  |  | 13.8 | 7.33 | 6.42 |  | 12.5 |  |  |  |  |  |  |
| O=C(Nc1cc(Sc2ncnc3nc[nH]c23)c(O)c2ccccc12)c1ccc([N+](=O)[O-])cc1 | > 100 |  | > 100 | > 100 | Active |  |  |  |  |  |  |  |  |  |  |  |  |  |
| O=C(/C=C/c1ccc([N+](=O)[O-])cc1)Nc1cc(Sc2ncn[nH]2)c(O)c2ccccc12 | > 100 | inactive | > 100 | > 100 | Active | 40.6 |  |  |  |  |  |  |  |  |  |  |  |  |
